From ChEMBL document CHEMBL1806428, “Design and synthesis of spiro derivatives of parthenin as novel anti-cancer agents” (Eur J Med Chem, 2011)
Active and inactive are the calls of the source. No cut-off for these calls is given here.

Legend:
DU-145 = assay: Cytotoxicity against human DU145 cells assessed as cell growth after 48 hrs by sulforhodamine B assay; assay type: functional, cell-based; conditions: Homo sapiens, DU-145, 48 h
In short: (§1)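 Log-phase cells seeded at 10^4/well and allowed to attach for 24 h at 37 °C, 5% CO2. Exposed for 48 h to 0.1–100 (1:10 serial dilutions), four replicate wells per condition. Fixed with cold 50% TCA for 1 h at 4 °C, stained with sulforhodamine B, dye dissolved in Tris, OD read at 540 nm. Blank-subtracted growth expressed relative to untreated cells (100%); IC50 reported.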

PC-3 = assay: Cytotoxicity against human PC3 cells assessed as cell growth after 48 hrs by sulforhodamine B assay; assay type: functional, cell-based; conditions: Homo sapiens, PC-3, 48 h; in short: as §1
SW-620 [1] = assay: Cytotoxicity against human SW620 cells assessed as cell growth after 48 hrs by sulforhodamine B assay; assay type: functional, cell-based; conditions: Homo sapiens, SW-620, 48 h; in short: as §1
[2] = Partition coefficient, log P of the compound; assay type: physicochemical; conditions: octanol/water
[3] = Antitumor activity against mouse Ehrlich Ascites tumor xenografted in Swiss albino mouse assessed as decrease in tumor weight at 20 mg/kg, ip administered for 9 days (reference value: 1708+/-51.07 mg); assay type: functional; conditions: route intraperitoneal
[4] = Antitumor activity against mouse Ehrlich Ascites tumor xenografted in Swiss albino mouse assessed as tumor growth inhibition at 20 mg/kg, ip administered for 9 days measured on day 13; assay type: functional; conditions: route intraperitoneal, read-out: GI
SW-620 [5] = assay: Induction of apoptosis in human SW620 cells assessed as DNA fragmentation at 5 uM after 6 hrs by gel electrophoresis; assay type: functional, cell-based
SW-620 [6] = assay: Cell cycle arrest in human SW620 cells assessed as increase in sub-G1 DNA content at 5 uM after 24 hrs using propidium iodide staining by flow cytometry (reference value: 3.45%); assay type: functional

Row | SMILES | IC50 (DU-145) [µM] | IC50 (PC-3) [µM] | IC50 (SW-620 [1]) [µM] | logP [2] | Activity [3] [mg] | inhibition in vivo at 20 mg/kg [4] [%] | Activity (SW-620 [5]) | Activity (SW-620 [6]) [%]
1 | C[C@H]1CC[C@@H]2[C@@H](OC(=O)[C@]23CC(c2ccc([N+](=O)[O-])cc2)=NO3)[C@]2(C)C(=O)C=C[C@@]12O | 7 | 12 | 9 | 1.37 | – | – | – | –
2 | Cc1ccccc1N1C[C@]12C(=O)O[C@@H]1[C@H]2CC[C@H](C)[C@]2(O)C=CC(=O)[C@@]12C | 30 | 12.5 | 22 | 1.83 | – | – | – | –
3 | C[C@H]1CC[C@@H]2[C@@H](OC(=O)[C@]23CC(c2ccccc2)=NO3)[C@]2(C)C(=O)C=C[C@@]12O | 39.8 | 46 | 45.4 | 1.41 | – | – | – | –
4 | COc1ccc(N2C[C@]23C(=O)O[C@@H]2[C@H]3CC[C@H](C)[C@]3(O)C=CC(=O)[C@@]23C)cc1 | 78 | 12 | 30 | 1.41 | – | – | – | –
5 | COc1cc(C2=NO[C@]3(C2)C(=O)O[C@@H]2[C@H]3CC[C@H](C)[C@]3(O)C=CC(=O)[C@@]23C)ccc1O | 71 | 16 | 88 | 0.75 | – | – | – | –
6 | Cc1cccc(N2C[C@]23C(=O)O[C@@H]2[C@H]3CC[C@H](C)[C@]3(O)C=CC(=O)[C@@]23C)c1 | 62.5 | 61.5 | 15 | 1.83 | – | – | – | –
7 | Cc1ccc(C2=NO[C@]3(C2)C(=O)O[C@@H]2[C@H]3CC[C@H](C)[C@]3(O)C=CC(=O)[C@@]23C)cc1 | 14 | 14 | 2.5 | 1.86 | – | – | – | –
8 | C[C@H]1CC[C@@H]2[C@@H](OC(=O)[C@]23CN3c2cccc(Cl)c2)[C@]2(C)C(=O)C=C[C@@]12O | 39.5 | 86.1 | 48.4 | 2.03 | – | – | – | –
9 | COc1ccc(C2=NO[C@]3(C2)C(=O)O[C@@H]2[C@H]3CC[C@H](C)[C@]3(O)C=CC(=O)[C@@]23C)cc1 | 20 | 35 | 41 | 1.47 | – | – | – | –
10 | COc1ccc(C2=NO[C@]3(C2)C(=O)O[C@@H]2[C@H]3CC[C@H](C)[C@]3(O)C=CC(=O)[C@@]23C)cc1OC | 84 | 25 | 86 | 1.06 | – | – | – | –
11 | C[C@H]1CC[C@@H]2[C@@H](OC(=O)[C@]23CC(c2ccc(Cl)cc2)=NO3)[C@]2(C)C(=O)C=C[C@@]12O | 43 | 49 | 51 | 2.09 | – | – | – | –
12 | Cc1ccccc1C1=NO[C@]2(C1)C(=O)O[C@@H]1[C@H]2CC[C@H](C)[C@]2(O)C=CC(=O)[C@@]12C | 12 | 10 | 5 | 1.86 | – | – | – | –
13 | Cc1ccc(N2C[C@]23C(=O)O[C@@H]2[C@H]3CC[C@H](C)[C@]3(O)C=CC(=O)[C@@]23C)cc1 | 36 | 25 | 32 | 1.83 | – | – | – | –
14 | C[C@H]1CC[C@@H]2[C@@H](OC(=O)[C@]23CC(c2c(Cl)cccc2Cl)=NO3)[C@]2(C)C(=O)C=C[C@@]12O | 38 | 56 | 43 | 2.67 | – | – | – | –
15 | C[C@H]1CC[C@@H]2[C@@H](OC(=O)[C@]23CC(c2ccccc2F)=NO3)[C@]2(C)C(=O)C=C[C@@]12O | 24 | 8.2 | 11 | 1.57 | – | – | – | –
16 | COc1ccccc1N1C[C@]12C(=O)O[C@@H]1[C@H]2CC[C@H](C)[C@]2(O)C=CC(=O)[C@@]12C | 27 | 52 | 47.3 | 1.41 | – | – | – | –
17 | C[C@H]1CC[C@@H]2[C@@H](OC(=O)[C@]23CC(c2ccc(N(C)C)cc2)=NO3)[C@]2(C)C(=O)C=C[C@@]12O | 4.5 | 6.3 | 5.1 | 1.51 | – | – | – | –
18 | C[C@H]1CC[C@@H]2[C@@H](OC(=O)[C@]23CN3c2ccccc2[N+](=O)[O-])[C@]2(C)C(=O)C=C[C@@]12O | 28 | 10 | 33 | 1.31 | – | – | – | –
19 | C[C@H]1CC[C@@H]2[C@@H](OC(=O)[C@]23CC(c2cccc([N+](=O)[O-])c2)=NO3)[C@]2(C)C(=O)C=C[C@@]12O | 51 | 55 | 49 | 1.37 | – | – | – | –

Row | SMILES | IC50 (DU-145) [µM] | IC50 (PC-3) [µM] | IC50 (SW-620 [1]) [µM] | logP [2] | Activity [3] [mg] | inhibition in vivo at 20 mg/kg [4] [%] | Activity (SW-620 [5]) | Activity (SW-620 [6]) [%]
20 | C[C@H]1CC[C@@H]2[C@@H](OC(=O)[C@]23CC(c2ccc([N+](=O)[O-])cc2)N(c2ccccc2)O3)[C@]2(C)C(=O)C=C[C@@]12O (mixture of isomers) | – | – | – | 3.15 | – | – | – | –
21 | COc1ccc(C2C[C@@]3(ON2c2ccccc2)C(=O)O[C@@H]2[C@H]3CC[C@H](C)[C@]3(O)C=CC(=O)[C@@]23C)cc1 (mixture of isomers) | – | – | – | 3.25 | – | – | – | –
22 | O=c1[nH]cc(F)c(=O)[nH]1 [FLUOROURACIL] | – | – | – | – | 832.28 | 51.3 | – | –
23 | Cc1ccccc1C1C[C@@]2(ON1c1ccccc1)C(=O)O[C@@H]1[C@H]2CC[C@H](C)[C@]2(O)C=CC(=O)[C@@]12C (mixture of isomers) | – | – | – | 3.64 | – | – | – | –
24 | C[C@H]1CC[C@@H]2[C@@H](OC(=O)[C@]23CC(c2ccc(Cl)cc2)N(c2ccccc2)O3)[C@]2(C)C(=O)C=C[C@@]12O (mixture of isomers) | – | – | – | 3.87 | – | – | – | –
25 | C[C@H]1CC[C@@H]2[C@@H](OC(=O)[C@]23CC(c2ccccc2Cl)=NO3)[C@]2(C)C(=O)C=C[C@@]12O | 19 | 12 | 9 | 2.09 | – | – | – | –
26 | C[C@H]1CC[C@@H]2[C@@H](OC(=O)[C@]23CC(c2ccccc2[N+](=O)[O-])=NO3)[C@]2(C)C(=O)C=C[C@@]12O | 34 | 37 | 40 | 1.37 | – | – | – | –
27 | C[C@H]1CC[C@@H]2[C@@H](OC(=O)[C@]23CC(c2c(F)cccc2F)N(c2ccccc2)O3)[C@]2(C)C(=O)C=C[C@@]12O (mixture of isomers) | – | – | – | 3.42 | – | – | – | –
28 | C[C@H]1CC[C@@H]2[C@@H](OC(=O)[C@]23CN3c2cccc([N+](=O)[O-])c2)[C@]2(C)C(=O)C=C[C@@]12O | 30 | 10.1 | 61 | 1.31 | – | – | – | –
29 | C[C@H]1CC[C@@H]2[C@@H](OC(=O)[C@]23CN3c2ccccc2)[C@]2(C)C(=O)C=C[C@@]12O | 31.4 | 10.6 | 87.7 | 1.38 | – | – | – | –
30 | C[C@H]1CC[C@@H]2[C@@H](OC(=O)[C@]23CC(c2c(F)c(F)c(F)c(F)c2F)N(c2ccccc2)O3)[C@]2(C)C(=O)C=C[C@@]12O (mixture of isomers) | – | – | – | 3.72 | – | – | – | –
31 | CC[C@@]1(O)C(=O)OCc2c1cc1n(c2=O)Cc2cc3ccccc3nc2-1 [CAMPTOTHECIN] | – | – | – | – | – | – | Active | 60
32 | C[C@H]1CC[C@@H]2[C@@H](OC(=O)[C@]23CC(c2ccccc2Br)=NO3)[C@]2(C)C(=O)C=C[C@@]12O | 18 | 51 | 44 | 2.22 | – | – | – | –
33 | C[C@H]1CC[C@@H]2[C@@H](OC(=O)[C@]23CC(c2ccc(C#N)cc2)N(c2ccccc2)O3)[C@]2(C)C(=O)C=C[C@@]12O (mixture of isomers) | – | – | – | 2.94 | – | – | – | –
34 | Cc1cccc(C2=NO[C@]3(C2)C(=O)O[C@@H]2[C@H]3CC[C@H](C)[C@]3(O)C=CC(=O)[C@@]23C)c1 | 28 | 66.6 | 15 | 1.86 | – | – | – | –
35 | COC(=O)c1cccc(N2C[C@]23C(=O)O[C@@H]2[C@H]3CC[C@H](C)[C@]3(O)C=CC(=O)[C@@]23C)c1 | 18.5 | 10.1 | 30 | 1.52 | – | – | – | –
36 | C[C@H]1CC[C@@H]2[C@@H](OC(=O)[C@]23CC(c2ccc(F)cc2)=NO3)[C@]2(C)C(=O)C=C[C@@]12O | 13 | 27 | 3.6 | 1.57 | – | – | – | –
37 | C[C@H]1CC[C@@H]2[C@@H](OC(=O)[C@]23CC(c2ccc(C#N)cc2)=NO3)[C@]2(C)C(=O)C=C[C@@]12O | 26 | 32 | 53 | 1.17 | – | – | – | –
38 | C[C@H]1CC[C@@H]2[C@@H](OC(=O)[C@]23CC(c2ccc(O)cc2)=NO3)[C@]2(C)C(=O)C=C[C@@]12O | 93 | 20 | 89 | 0.932 | – | – | – | –
